# In ChEMBL document CHEMBL1153061, “Synergism of virtual screening and medicinal chemistry: identification and optimization of allosteric antagonists of metabotropic glutamate receptor 1” (Bioorg Med Chem, 2009):
# The source made the active and inactive calls. The rule behind the calls is not given here.
# What was measured:
# [1] = biological target: T1, Metabotropic glutamate receptor 1 (Rattus norvegicus, UniProt P23385); assay: Displacement of [3H]E-3-(2-chloro-8-methylquinolin-3-yl)-1-(thiophen-2-yl)prop-2-en-1-one from mGluR1 in rat cerebellar membrane after 14 to 16 hrs by scintillation counting; format: cell membranes, Cerebellum
# [2] = biological target: Metabotropic glutamate receptor 5 (Rattus norvegicus, UniProt P31424); assay: Displacement of [3H]MPEP from mGluR5 in rat cortical membrane after 60 mins by liquid scintillation counting; format: cell membranes
# In short: (§1)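 Rat cortical membranes, 125–250 µg protein, incubated with 5 nM [3H]-MPEP (50.2 Ci/mmol) and varying concentrations of test agent. Filters rinsed, and bound radioactivity counted by liquid scintillation.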
# [3] = biological target: T1, Metabotropic glutamate receptor 1; assay: Allosteric antagonist activity at mGluR1 in Sprague-Dawley rat cerebellar granule cells assessed as accumulation of [3H]inositol phosphate by liquid scintillation counting; format: functional
# In short: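 Cerebellar granule cells from P8 Sprague Dawley rats grown in BEM with 10% foetal calf serum and 2 mM glutamine. At 6 DIV switched to inositol-free DMEM with [3H]-myo-inositol (0.5 µCi/100 µl/well) for 48 h. Cells preincubated 15 min at 37 °C in Locke's buffer (20 mM LiCl, pH 7.4), then 45 min with agonists/test ligands. Lysed with 0.1 M HCl 10 min on ice. Inositol phosphates isolated on formate columns, eluted with 1 M ammonium formate/0.1 M formic acid, counted by liquid scintillation.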
# Rattus norvegicus = species: Rattus norvegicus; assay: Selectivity ratio of Ki for mGluR5 in rat cortical membrane to Ki for mGluR1 in rat cerebellar membrane; format: cell membranes
# [4] = biological target: Metabotropic glutamate receptor 5 (Rattus norvegicus) (UniProt P31424); assay: Binding affinity to GluR5 in rat cortical membrane up to 10 uM; format: cell membranes; in short: as §1
# [5] = biological target: Metabotropic glutamate receptor 1 (Homo sapiens, UniProt Q13255); assay: Binding affinity to human GluR1 by FLIPR assay
# [6] = Solubility in water; format: physicochemical; settings: buffer
# Chain of Metabotropic glutamate receptor 5 (P31424 whole entry): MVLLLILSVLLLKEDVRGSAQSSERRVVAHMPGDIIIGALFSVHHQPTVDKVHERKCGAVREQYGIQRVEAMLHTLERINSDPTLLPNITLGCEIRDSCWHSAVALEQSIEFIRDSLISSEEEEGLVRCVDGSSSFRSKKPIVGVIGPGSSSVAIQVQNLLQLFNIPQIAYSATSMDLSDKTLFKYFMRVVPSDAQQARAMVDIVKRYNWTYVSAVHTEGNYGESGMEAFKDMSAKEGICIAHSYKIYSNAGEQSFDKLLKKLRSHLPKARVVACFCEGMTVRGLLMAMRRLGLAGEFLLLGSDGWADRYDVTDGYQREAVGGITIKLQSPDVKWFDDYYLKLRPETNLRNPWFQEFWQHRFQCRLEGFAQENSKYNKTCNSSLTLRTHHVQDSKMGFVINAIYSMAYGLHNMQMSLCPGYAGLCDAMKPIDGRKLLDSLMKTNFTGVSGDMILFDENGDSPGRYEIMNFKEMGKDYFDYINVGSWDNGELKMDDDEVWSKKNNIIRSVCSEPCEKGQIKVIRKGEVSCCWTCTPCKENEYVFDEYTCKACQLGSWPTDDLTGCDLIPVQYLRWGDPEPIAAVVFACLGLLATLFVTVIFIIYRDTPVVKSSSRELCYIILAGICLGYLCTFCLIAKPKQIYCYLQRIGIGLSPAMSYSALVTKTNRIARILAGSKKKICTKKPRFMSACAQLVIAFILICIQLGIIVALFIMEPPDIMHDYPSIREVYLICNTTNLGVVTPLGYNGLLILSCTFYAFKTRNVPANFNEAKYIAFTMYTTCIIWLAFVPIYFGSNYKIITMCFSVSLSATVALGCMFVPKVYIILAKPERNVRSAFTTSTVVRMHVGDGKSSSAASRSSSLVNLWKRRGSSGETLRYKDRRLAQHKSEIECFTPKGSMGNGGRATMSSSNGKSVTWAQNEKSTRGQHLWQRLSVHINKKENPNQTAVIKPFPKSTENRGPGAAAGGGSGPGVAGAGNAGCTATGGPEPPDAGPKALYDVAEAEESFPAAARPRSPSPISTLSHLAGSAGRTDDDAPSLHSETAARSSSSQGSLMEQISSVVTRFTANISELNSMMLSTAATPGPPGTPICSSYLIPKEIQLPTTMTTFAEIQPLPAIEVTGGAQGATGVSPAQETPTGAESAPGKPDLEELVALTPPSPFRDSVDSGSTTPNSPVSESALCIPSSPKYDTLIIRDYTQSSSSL
# T1 sequence (P23385 whole entry): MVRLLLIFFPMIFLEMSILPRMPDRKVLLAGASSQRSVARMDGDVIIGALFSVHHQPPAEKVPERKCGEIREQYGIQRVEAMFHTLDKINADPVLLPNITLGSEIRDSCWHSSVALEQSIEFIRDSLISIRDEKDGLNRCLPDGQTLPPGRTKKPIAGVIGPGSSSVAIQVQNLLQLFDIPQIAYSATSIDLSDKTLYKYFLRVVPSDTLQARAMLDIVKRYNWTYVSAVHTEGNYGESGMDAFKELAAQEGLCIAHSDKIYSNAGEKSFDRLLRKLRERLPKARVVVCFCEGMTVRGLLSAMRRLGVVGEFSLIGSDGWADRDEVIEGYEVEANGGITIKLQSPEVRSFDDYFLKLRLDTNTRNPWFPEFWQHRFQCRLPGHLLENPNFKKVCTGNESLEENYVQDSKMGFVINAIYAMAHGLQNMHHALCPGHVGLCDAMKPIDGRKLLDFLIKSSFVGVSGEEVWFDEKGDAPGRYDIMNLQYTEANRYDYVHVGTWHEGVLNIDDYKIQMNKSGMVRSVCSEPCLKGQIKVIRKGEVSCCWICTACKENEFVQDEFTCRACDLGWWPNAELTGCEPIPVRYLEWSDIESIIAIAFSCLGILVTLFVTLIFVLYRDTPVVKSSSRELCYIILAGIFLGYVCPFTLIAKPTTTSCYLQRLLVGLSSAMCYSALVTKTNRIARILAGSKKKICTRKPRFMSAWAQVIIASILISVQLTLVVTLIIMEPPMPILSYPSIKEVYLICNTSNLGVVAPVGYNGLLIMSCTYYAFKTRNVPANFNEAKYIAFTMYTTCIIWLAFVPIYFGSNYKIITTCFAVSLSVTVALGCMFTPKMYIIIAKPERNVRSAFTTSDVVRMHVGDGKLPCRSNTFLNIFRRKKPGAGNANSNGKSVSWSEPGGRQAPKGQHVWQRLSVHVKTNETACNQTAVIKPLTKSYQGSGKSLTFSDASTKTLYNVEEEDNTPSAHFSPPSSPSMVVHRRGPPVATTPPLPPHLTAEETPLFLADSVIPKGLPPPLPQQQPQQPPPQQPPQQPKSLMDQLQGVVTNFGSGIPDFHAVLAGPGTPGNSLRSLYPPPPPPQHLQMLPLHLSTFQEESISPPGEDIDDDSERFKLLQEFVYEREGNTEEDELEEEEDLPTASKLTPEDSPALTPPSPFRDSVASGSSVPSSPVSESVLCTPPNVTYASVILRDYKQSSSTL
# Chain of Metabotropic glutamate receptor 5 (Rattus norvegicus) (P31424 21-1203 limits assumed): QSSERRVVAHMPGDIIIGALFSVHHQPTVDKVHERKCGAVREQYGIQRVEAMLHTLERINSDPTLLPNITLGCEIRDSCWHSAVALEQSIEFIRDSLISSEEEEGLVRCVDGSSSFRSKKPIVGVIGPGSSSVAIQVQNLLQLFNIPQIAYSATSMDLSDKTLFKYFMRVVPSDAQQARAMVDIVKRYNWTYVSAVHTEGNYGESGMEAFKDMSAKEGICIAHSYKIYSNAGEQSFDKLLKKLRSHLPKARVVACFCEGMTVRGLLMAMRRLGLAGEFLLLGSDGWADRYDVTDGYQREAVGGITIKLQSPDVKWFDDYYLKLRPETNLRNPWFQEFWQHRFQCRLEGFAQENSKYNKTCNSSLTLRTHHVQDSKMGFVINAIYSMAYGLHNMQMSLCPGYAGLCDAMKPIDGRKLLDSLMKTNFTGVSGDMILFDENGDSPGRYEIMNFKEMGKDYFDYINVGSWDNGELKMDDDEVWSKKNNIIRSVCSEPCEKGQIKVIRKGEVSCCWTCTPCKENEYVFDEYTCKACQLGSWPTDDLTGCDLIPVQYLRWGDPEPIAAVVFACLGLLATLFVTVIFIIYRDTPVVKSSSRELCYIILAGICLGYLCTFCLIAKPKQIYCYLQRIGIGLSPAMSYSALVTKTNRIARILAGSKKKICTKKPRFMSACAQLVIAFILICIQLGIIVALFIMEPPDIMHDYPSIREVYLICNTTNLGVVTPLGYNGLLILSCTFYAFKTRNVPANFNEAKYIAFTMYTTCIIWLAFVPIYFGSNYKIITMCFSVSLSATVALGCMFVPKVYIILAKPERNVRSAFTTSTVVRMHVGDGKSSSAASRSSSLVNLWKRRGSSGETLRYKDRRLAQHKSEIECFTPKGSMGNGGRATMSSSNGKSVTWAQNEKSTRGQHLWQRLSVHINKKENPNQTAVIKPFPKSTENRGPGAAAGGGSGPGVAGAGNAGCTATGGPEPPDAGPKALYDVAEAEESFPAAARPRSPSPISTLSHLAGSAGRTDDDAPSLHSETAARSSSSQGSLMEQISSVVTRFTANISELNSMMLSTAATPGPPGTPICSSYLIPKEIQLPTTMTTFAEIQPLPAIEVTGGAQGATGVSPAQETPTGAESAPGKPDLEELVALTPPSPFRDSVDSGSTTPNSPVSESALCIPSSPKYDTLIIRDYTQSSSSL
# Chain of Metabotropic glutamate receptor 1 (Homo sapiens, UniProt Q13255) (Q13255 whole entry): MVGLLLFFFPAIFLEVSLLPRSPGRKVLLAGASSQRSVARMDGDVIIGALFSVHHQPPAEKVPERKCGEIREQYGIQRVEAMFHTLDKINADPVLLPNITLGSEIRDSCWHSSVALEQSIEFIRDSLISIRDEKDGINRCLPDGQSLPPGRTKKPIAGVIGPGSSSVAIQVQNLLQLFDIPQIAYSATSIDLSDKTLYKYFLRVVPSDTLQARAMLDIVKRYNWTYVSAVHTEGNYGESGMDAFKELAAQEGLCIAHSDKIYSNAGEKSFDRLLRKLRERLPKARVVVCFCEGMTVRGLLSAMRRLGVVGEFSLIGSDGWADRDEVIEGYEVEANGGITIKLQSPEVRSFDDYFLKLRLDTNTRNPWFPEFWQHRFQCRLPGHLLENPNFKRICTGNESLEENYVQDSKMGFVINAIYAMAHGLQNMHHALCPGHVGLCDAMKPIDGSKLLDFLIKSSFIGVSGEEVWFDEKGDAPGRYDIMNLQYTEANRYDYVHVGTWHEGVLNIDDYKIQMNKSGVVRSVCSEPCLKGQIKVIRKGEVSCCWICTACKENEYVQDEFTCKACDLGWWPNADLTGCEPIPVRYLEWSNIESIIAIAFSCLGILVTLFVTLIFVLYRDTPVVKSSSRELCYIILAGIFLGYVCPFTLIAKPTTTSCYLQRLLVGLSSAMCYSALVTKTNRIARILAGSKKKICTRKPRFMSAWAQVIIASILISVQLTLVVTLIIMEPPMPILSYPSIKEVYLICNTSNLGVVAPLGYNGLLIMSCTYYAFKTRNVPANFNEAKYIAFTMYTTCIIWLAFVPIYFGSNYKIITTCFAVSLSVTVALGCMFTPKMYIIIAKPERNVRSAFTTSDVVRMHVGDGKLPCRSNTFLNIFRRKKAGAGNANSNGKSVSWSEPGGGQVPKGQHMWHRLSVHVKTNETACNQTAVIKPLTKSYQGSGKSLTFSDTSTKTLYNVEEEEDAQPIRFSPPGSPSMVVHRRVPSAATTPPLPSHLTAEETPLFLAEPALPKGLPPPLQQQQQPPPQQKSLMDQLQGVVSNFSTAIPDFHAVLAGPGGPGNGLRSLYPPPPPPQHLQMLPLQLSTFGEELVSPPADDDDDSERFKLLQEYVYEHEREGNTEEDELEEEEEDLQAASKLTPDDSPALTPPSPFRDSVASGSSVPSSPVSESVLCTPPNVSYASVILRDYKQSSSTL
Compound,Ki [1] [µM],Ki [2] [µM],IC50 [3] [µM],Ratio Ki (Rattus norvegicus),Activity [4],Ki [5] [µM],solubility [6]
O=C(/C=C/c1cnc2ccccc2c1)C1CC1,> 100,> 100,,,,,
CC(=O)c1ccc(OC(=O)c2ccc(-c3ccccc3)cc2)cc1,> 40,,> 40,,,,
CCCCC1CCC(C(=O)Oc2ccc(C(C)=O)cc2)CC1 (configuration not stated),> 40,,> 40,,,,
CCOc1ccc(C(=O)/C=C/c2ccc(OCc3ccc(Cl)cc3Cl)cc2)cc1,> 40,,> 40,,,,
Cc1cccc2cc(/C=C/C(=O)c3ccccc3)c(Cl)nc12,> 40,> 100,8.5,,,,
CCCCOc1ccc(-c2nnc(-c3ccc(-c4ccccc4)cc3)s2)cc1,> 40,,28.4,,,,
CCCCCc1ccc(-c2ccc(OC(=O)C3CCC(CC)CC3)cc2)nc1 (configuration not stated),> 40,,22.5,,,,
O=C(c1ccccc1)c1ccc(/N=C/c2ccc(Br)cc2)cc1,> 40,,> 40,,,,
Cc1ccc2cc(/C=C/C(=O)c3c(C)coc3C)c(Cl)nc2c1,> 40,> 100,> 40,,,,
COc1ccc(C(=O)/C=C/c2ccc(OC3CSC3)cc2)cc1,> 40,,> 40,,,,
Cc1ccc(C(=O)c2ccc(Oc3ccccc3)cc2)cc1C,> 40,,15.3,,,,
COc1ccc(-c2cc(C)nc(-c3ccc(OC)c(Br)c3)c2)cc1Br,> 40,,> 40,,,,
COc1cc2c(cc1OC)C(Cc1ccccc1)=NC(C)(C)C2,> 40,,> 40,,,,
CCCCCCc1cc2c3c(c(=O)oc2cc1OC)CCC3,> 40,,23.9,,,,
CCn1c2ccccc2c2cc(/C=N/c3ccc(C)c(F)c3)ccc21,> 40,,> 40,,,,
O=c1cc(-c2ccccc2)c2ccc(OCc3ccc(F)cc3)cc2o1,> 40,,23.9,,,,
O=c1cc(-c2ccccc2)c2ccc(OCc3cccc(Oc4ccccc4)c3)cc2o1,> 40,,> 40,,,,
COc1ccc(C(=O)c2ccc(C(=O)c3ccc(C)c(OC)c3)cc2)cc1C,> 40,,> 40,,,,
CCCCCCOc1ccc(C(=O)Oc2ccc(C3CCCCC3)cc2)cc1,> 40,,> 40,,,,

# The next lines start with the values.
Ki [1] [µM],Ki [2] [µM],IC50 [3] [µM],Ratio Ki (Rattus norvegicus),Activity [4],Ki [5] [µM],solubility [6],Compound
> 40,> 100,20.5,,,,,COc1ccc(C(=O)/C=C/c2cc3cc(C)ccc3nc2Cl)cc1
> 40,,> 40,,,,,O=C(c1ccc(Cl)cc1)c1ccc2c(c1)CCCCO2
> 40,,30,,,,,O=C(/C=C/c1ccc(Cl)cc1)c1ccc(Oc2ccccc2)cc1
> 40,,> 40,,,,,O=c1cc(-c2ccccc2)c2cc(Cl)c(OCc3ccc(F)cc3)cc2o1
> 40,> 100,39.3,,,,,COc1ccc(C(=O)/C=C/c2cc3ccc(C)cc3nc2Cl)cc1
0.021,0.807,,29.9,,,,O=C(/C=C/c1cnc2ccccc2c1)C12CC3CC(CC(C3)C1)C2
> 40,,> 40,,,,,CC(Oc1ccc2c(c1)oc(=O)c1ccccc12)c1ccccc1 (configuration not stated)
0.137,> 100,,> 730,inactive,,,O=C(C1CC1c1cnc2ccccc2c1)C12CC3CC(CC(C3)C1)C2 (configuration not stated)
0.024,27.8,,1160,,0.11,Soluble,O=C(C1CC1c1ccc(N2CCOCC2)nc1)C12CC3CC(CC(C3)C1)C2 (configuration not stated)
9.93,> 100,0.74,,,,,Cc1ccc2nc(Cl)c(/C=C/C(=O)c3cccs3)cc2c1
36.2,,10.6,,,,,CC(CC(=O)c1ccc2c(c1)OCCO2)c1ccccc1 (configuration not stated)
7.04,22.9,,3.26,,,,O=C(C1CC1c1cccnc1)C12CC3CC(CC(C3)C1)C2 (configuration not stated)
9.18,> 100,1.7,,,,,Cc1ccc2nc(Cl)c(/C=C/C(=O)c3ccccc3)cc2c1
17.2,> 100,2.97,,,,,Cc1ccc2cc(/C=C/C(=O)c3cccs3)c(Cl)nc2c1
0.641,6.23,,9.72,,,,O=C(/C=C/c1ccc2c(c1)OCCO2)C12CC3CC(CC(C3)C1)C2
0.304,18.4,,60.5,,,,COc1ccc(C2CC2C(=O)C23CC4CC(CC(C4)C2)C3)cn1 (configuration not stated)
0.294,5.15,,17.5,,,,COc1ccc(/C=C/C(=O)C23CC4CC(CC(C4)C2)C3)cc1C
5.23,30.6,,5.9,,,,CC(C)(C)C(=O)/C=C/c1cnc2ccccc2c1
